# An excerpt weighted towards active compounds, which were near 7.2% of everything screened.
# PostGolgi yeast = growth inhibition of a yeast mutant, post-Golgi transport screen; post-Golgi transport phenotypic cell assay; actives 0.9% (n = 98,000); inhibition, % at 10 µM;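 further: yeast cells grown in 1536-well plates; yeast grown about 18 h at 30C before absorbance read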
# tolC growth inh = blocks growth of E. coli BW25113 tolC mutant; OD615; growth inhibition, % at 10 µM (by protocol); actives 2.2% (n = 65,000);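 active means growth inhibition at or above a cutoff equal to the mean over every tested compound plus 3 SD, cut at about 60% in these data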;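 further: growth measured after 20 h incubation at 37 °C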
#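 signal = optical density read at 615 nm | test system = E. coli ΔtolC::kan strain BW25113 | timing = 20 h compound exposure of bacteria at 37 °C | buffer or medium = LB medium plus 50 µg/mL kanamycin | compound dosing = 10 µM final, single dose | evaluation = % inhibition of E. coli growth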
# PLAP act = human PLAP activation. purified PLAP enzyme, luminescent substrate read-out; active compounds read high. activation fold at 20 µM. actives 1.2% (n = 96,000). AID 696; in the data active means activation fold above about 2
# Target sequence (P05187 whole entry, looked up): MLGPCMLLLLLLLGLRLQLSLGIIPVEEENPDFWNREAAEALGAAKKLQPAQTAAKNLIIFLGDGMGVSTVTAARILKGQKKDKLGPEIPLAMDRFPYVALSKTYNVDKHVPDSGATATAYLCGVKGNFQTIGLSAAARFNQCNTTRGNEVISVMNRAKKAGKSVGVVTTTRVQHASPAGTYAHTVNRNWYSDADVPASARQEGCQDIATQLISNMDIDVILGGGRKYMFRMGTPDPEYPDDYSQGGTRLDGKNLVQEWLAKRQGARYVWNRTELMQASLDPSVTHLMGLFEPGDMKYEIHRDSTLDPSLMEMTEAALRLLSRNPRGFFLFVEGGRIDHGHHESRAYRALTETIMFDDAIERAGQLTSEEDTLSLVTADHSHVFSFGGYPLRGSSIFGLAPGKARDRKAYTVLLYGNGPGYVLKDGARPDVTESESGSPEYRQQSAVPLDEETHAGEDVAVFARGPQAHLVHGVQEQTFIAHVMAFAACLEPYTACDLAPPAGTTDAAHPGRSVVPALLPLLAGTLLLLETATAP
# Ecoli WT expand = growth inhibitors of E. coli BW25113 wild type; growth inhibition, % at 100 µM; OD600 absorbance; actives 0.15% (n = 98,000);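 active means growth inhibition above about 50% at one test dose, limit read from the data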;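 further: growth measured after 20 h incubation at 37 °C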
# PostGolgi ctrl = yeast control strain growth, post-Golgi counter-screen. actives 5% (n = 98,000). efflux-deficient yeast background strain, growth absorbance A615, 16 h. inhibition, % at 10 µM
# Numbers without * were called inactive; nt = not tested or not shown. Unless noted, no stated cut-off is given here; in the data, active means inhibition above about 30%; inactive means the rest.
SMILES,PostGolgi yeast,tolC growth inh,PLAP act,Ecoli WT expand,PostGolgi ctrl
CCCCCCCCNC(=O)CCNC(=O)c1ccc(C(C)(C)C)cc1,17.1,nt,2*,-9.0,14.3
Cc1noc(C)c1COc1ccc(C(=O)OCc2nnc(-c3ccc(Cl)cc3)o2)cc1,21.5,33.4,1.3,-25.0,11.8
CC(C)(C)c1csc(NC(=O)c2ccc(Cl)s2)n1,-2.0,100.0*,1.2,-7.0,23.6
O=C(c1ccc(COc2ccccc2Br)o1)N1CCCCCC1,-0.8,61.3*,1.1,-5.0,38.0*
CCCn1c(SCC(=O)N2c3ccccc3Sc3ccccc32)nc2c1c(=O)n(C)c(=O)n2C,14.3,43.8,1.3,-10.0,32.1*
COc1ccccc1-c1noc(CCC(=O)Nc2cccc(C(F)(F)F)c2)n1,-2.1,64.9*,nt,-8.0,12.1
COC(=O)c1ccc(O)c(Sc2cc(C(=O)OC)ccc2O)c1,-1.0,87.2*,1.5,21.0,28.0
CC(C)n1cc(/C=C(\C#N)S(=O)(=O)c2ccccc2)c2ccccc21,-0.1,20.8,1.1,-27.0,36.2*
Cc1cccc(OCCn2c(CCCO)nc3ccccc32)c1,4.7,4.3,1.6,6.0,30.3*
O=C(NCCN1CCCC1)C1(S(=O)(=O)c2ccc(Cl)cc2)CC1,8.9,-1.6,1.2,2.0,37.9*
COc1ccc(/C=N/NC(=O)CSc2nnc(C)n2-c2ccccc2)c(OC)c1OC,11.6,nt,1.1,8.0,-2.5
O=C1OCCC1Sc1nc(-c2ccccc2)cs1 (centres undefined),-5.0,3.8,1.1,11.0,-5.3
Cn1c2ccccc2c2cnn(CC(=O)N3CCN(c4ncccn4)CC3)c(=O)c21,nt,-4.2,nt,nt,nt
CC1CCC(C(C)C)C(OC(=O)COC(=O)c2ccc(=O)[nH]c2)C1 (centres undefined),10.5,62.7*,1.5,2.0,4.9
CC(C)[C@H](NS(=O)(=O)c1ccccc1)C(=O)OCn1nnc2ccccc2c1=O,8.7,nt,0.9,4.0,12.9
N#Cc1c(Cl)nc(SCc2ccccc2)nc1-c1ccccc1,0.9,nt,1,12.0,6.2
O=C(c1cc(Cl)ccc1Cl)N1CCN(c2ccccn2)CC1,7.1,2.6,1.1,4.0,-8.6
COc1ccccc1-c1cc(C(F)(F)F)nc(N2CCOCC2)n1,-3.2,61.6*,1,12.0,16.3
CN(C)CCSc1nnc2sc3ccccc3n12,-1.1,-9.2,0.9,7.0,4.5
Cc1cc(C)n(-c2ccc(C(=O)C(C#N)c3nc4ccccc4n3C)cc2)n1 (centres undefined),12.5,-10.2,1.2,-9.0,33.4*
O=C(Cc1cn2ccsc2n1)Nc1nc2c(s1)CN(Cc1ccccc1)CC2,3.7,35.4,1.7,20.0,-2.4
O=C(Nc1nc2ccccc2n1CCN1CCCC1)C1CCCCC1,5.2,26.0,2.6*,6.0,4.0
CC(C)CCN(C(=O)CNC(=O)c1ccco1)C(C(=O)NC1CCCCC1)c1ccco1 (centres undefined),12.5,14.7,1.5,0.0,15.9
O=C(c1ccc(Cl)c(Cl)c1)c1cc(-c2ccccn2)c(N2CCOCC2)s1,-2.5,nt,1.1,-18.0,56.1*
CCOC(=O)c1c(C)oc2ccc(NS(=O)(=O)c3ccc4c5c(cccc35)C(=O)N4)cc12,6.6,68.1*,nt,0.0,8.7
SMILES,PostGolgi yeast,tolC growth inh,PLAP act,Ecoli WT expand,PostGolgi ctrl
N#Cc1c(N2CCOCC2)nc(N2CCCCC2)c2c1CCN(C1CCCCC1)C2,4.5,6.5,2*,2.0,0.6
COc1ccc(Cl)cc1S(=O)(=O)N1CCN(C(=O)COc2ccccc2)CC1,-11.6,-0.7,0.9,6.0,20.4
CCCc1nc(SCc2ccccc2Cl)n[nH]1,-1.3,nt,2.2*,7.0,2.4
O=C(Nc1ccc(N2CCOCC2)cc1)c1cccc(S(=O)(=O)N2CCC(Cc3ccccc3)CC2)c1,-20.0,nt,1.1,-10.0,7.2
Clc1ccc(-n2ncc3c(N4CCCCCC4)ncnc32)cc1,-7.4,10.9,1.1,-7.0,21.7
O=C(Nc1ccc2nsnc2c1)c1cccs1,-3.1,28.9,0.9,14.0,40.0*
COc1ccc2nc(NC(=O)C3CCN(S(=O)(=O)c4cccc5nsnc45)CC3)sc2c1,-6.3,36.8,1.2,-12.0,21.5
O=C(Nc1ccc2c(c1)OCCO2)NC1(C(F)(F)F)Oc2ccccc2O1,5.1,7.2,0.9,-2.0,33.6*
CCOCCCNc1nc2ccccc2[nH]1,4.9,-12.3,0.8,10.0,0.8
CN(C)c1ccc(NC(=O)CSc2nc3ccccc3c(=O)n2C2CCCCC2)cc1,-0.5,16.4,1.4,-9.0,-7.9
C/C=C/c1ccc(OCCCCn2cncn2)c(OC)c1,1.8,-0.3,1.2,0.0,31.1*
CC(C)(C)C(=O)Nc1ccc(N2CCCC2)cc1,-5.7,nt,1,1.0,18.7
COc1ccccc1S(=O)(=O)Cc1ccc(C(=O)N2CCN(c3ccccc3)CC2)o1,-4.2,1.0,1.5,9.0,6.6
CCC(CO)NC(=O)c1cc2c(s1)CCC2 (centres undefined),31.2*,nt,0.8,7.0,-3.7
COc1cc(/C=C/C(=O)c2ccc(Cl)s2)cc(OC)c1O,19.7,nt,0.6,3.0,44.7*
CCOC(=O)c1cnc(SC)nc1Oc1cccc(NS(=O)(=O)c2ccc(C)cc2)c1,-1.3,nt,1.2,-41.0,2.8
O=C(Nc1ccc(Cl)c(Cl)c1)N1CCSC1c1ccco1 (centres undefined),-6.9,100.0*,0.8,18.0,7.2
O=C(CC(C(=O)N1CCc2ccccc21)n1ccnc1)N1CCc2ccccc2C1 (centres undefined),1.1,-5.2,1.4,3.0,-1.6
Cc1ccc2c(c1)c1c3n2CCN(C(=O)CN2CCN(C)CC2)C3CCC1 (centres undefined),5.5,2.1,1.7,7.0,6.2
CCc1ccc(N(C(=O)c2snc(C(N)=O)c2N)C(C(=O)NCCC(C)C)c2c[nH]c3ccccc23)cc1 (centres undefined),-7.5,nt,0.6,-11.0,-1.1
Cc1ccc(C(=O)Nc2nc3ccccc3n2CCN2CCCC2)cc1,0.3,16.7,2.8*,9.0,-12.9
CC(C)(C)c1nn(-c2ccccc2)c2[nH]c(=O)c(CNCc3ccc4c(c3)OCO4)cc12,-10.5,nt,2.1*,19.0,11.4
O=C(NCc1ccccc1)c1c(O)c2cccc3c2n(c1=O)CCC3,10.1,18.6,1.5,-13.0,9.3
Cc1ccc(C(=O)NNC(=S)NC(=O)COc2ccccc2)cc1,27.3,nt,1.5,51.0*,23.6
Cc1noc(C)c1COc1ccc(C(=O)OCC(=O)NC23CC4CC(CC(C4)C2)C3)cc1,-5.9,nt,1.5,0.0,36.7*
Cc1ccccc1NC(=O)/C(=C/c1ccccc1)c1ccccc1,-2.9,nt,0.9,1.0,31.4*
CCCOC(=O)Nc1nc2ccccc2o1,-5.7,-6.9,1.9,0.0,-2.4
Cc1ccccc1NC(=O)c1ccc(-c2ccc(Cl)cc2Cl)o1,-1.3,nt,1,-24.0,53.8*
CCOC(=O)CSc1nnc(CNc2cccc(Cl)c2)n1-c1ccccc1,-9.8,13.6,1.4,11.0,10.8

# Screening data deposited in PubChem by several laboratories.
